Laboratory results: ChEMBL document CHEMBL4610117 (J Med Chem, 2020)
pIC50: −log10 of the molar value. Active and inactive are the calls of the source. No cut-off for these calls is given here.

How the values were obtained:
[1] = biological target: T1, Serine/threonine-protein kinase ATR (Homo sapiens, UniProt Q13535); test: Inhibition of 5'-TAMRA-labeled tracer 3',6'-bis(dimethylamino)-N-(4-{[2(1H-indol-4-yl)-6-(morpholin-4-yl)-pyrimidin-4-yl]amino}butyl)-3-oxo-3H-spiro[2-benzofuran-1,9'-xanthene]-5-carboxamide binding to recombinant human full-length N-terminal Flag-tagged ATR expressed in HEK293-6E cells co-expressing human full-length STREP-tagged ATRIP preincubated for 10 mins followed by tracer addition and measured after 30 mins by TR-FRET assay; assay type: cell-based
[2] = Selectivity ratio of IC50 for inhibition of PI3K/AKT/mTOR signaling pathway in human MCF7 cells to IC50 for inhibition of ATR in human HT-29 cells
[3] = biological target: T1, Serine/threonine-protein kinase ATR; test: Inhibition of ATR in human HT-29 cells assessed as reduction in histone H2AX phosphorylation measured after 30 mins by immunofluorescence cytometric assay; assay type: cell-based
Procedure, shortened: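 HT-29 cells were seeded at 12000/point in DMEM/Ham's F12 with 2 mM L-glutamine and 10% FCS and grown 24 h at 37 °C. Compound (1 nM–10 μM final) was added with hydroxyurea (2.5 mM final) for 30 min at 37 °C.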

HT-29 [4] = test: Antiproliferative activity against human HT-29 cells assessed as reduction in cell viability measured after 4 days by crystal violet staining based assay; assay type: functional; details: HT-29, 96 h
Procedure, shortened: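 Cells plated at 2000 (HT-29) or 3000 (LoVo) per point in DMEM/Ham's F12 with 2 mM L-glutamine and 10% FCS. After 24 h adherence, compounds were added at 0.001–10 μM (0.1% DMSO final) and incubated continuously for 4 d at 37 °C. Cells were glutaraldehyde-fixed, stained with crystal violet and read at 595 nm.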

[5] = Clearance in Han-Wistar rat hepatocytes at 1 uM measured after 2 to 90 mins by LC-MS/MS analysis; assay type: ADME, cell-based, Hepatocyte
[6] = Oral bioavailability in Wistar rat at 0.6 to 1 mg/kg by LC-MS/MS analysis; assay type: ADME, organism-based; details: in vivo
[7] = Efflux ratio of apparent permeability across basolateral to apical side over apical to basolateral side in human Caco2 cells at 2 uM; details: Caco-2
[8] = Lipophilicity, log D of the compound in pH 7.5 MeCN/H2O solution by reversed-phase HPLC analysis
[9] = Clearance in rat liver microsomes at 1 uM measured after 2 to 60 mins in presence of NADP by LC-MS/MS analysis; assay type: ADME, Microsome
physchem = details: pH 6.5
[10] = Clearance in Wistar rat at 0.3 to 0.5 mg/kg, iv administered as bolus dose by LC-MS/MS analysis; assay type: ADME, organism-based; details: in vivo
[11] = Apparent half life in Wistar rat at 0.3 to 0.5 mg/kg, iv administered as bolus dose by LC-MS/MS analysis; assay type: ADME, organism-based; details: in vivo, read-out: t1/2(app) (converted)
[12] = Apparent permeability across apical to basolateral side in human Caco2 cells at 2 uM measured after 2 hrs by LC-MS/MS analysis; details: Caco-2
[13] = biological target: Voltage-gated inwardly rectifying potassium channel KCNH2 (Homo sapiens, UniProt Q12809); test: Inhibition of recombinant human ERG stably expressed in HEK293 cells at -80 mV by whole cell voltage clamp method
[14] = Volume of distribution at steady state in Wistar rat at 0.3 to 0.5 mg/kg, iv administered as bolus dose by LC-MS/MS analysis; assay type: ADME, organism-based; details: in vivo, read-out: Vdss
HT-29 [15] = test: Antitumor activity against human HT-29 cells xenografted in po dosed mouse administered twice daily; assay type: functional, organism-based
LoVo = test: Antiproliferative activity against human LoVo cells assessed as reduction in cell viability measured after 4 days by crystal violet staining based assay; assay type: functional; details: 96 h

T1 sequence (Q13535 whole entry): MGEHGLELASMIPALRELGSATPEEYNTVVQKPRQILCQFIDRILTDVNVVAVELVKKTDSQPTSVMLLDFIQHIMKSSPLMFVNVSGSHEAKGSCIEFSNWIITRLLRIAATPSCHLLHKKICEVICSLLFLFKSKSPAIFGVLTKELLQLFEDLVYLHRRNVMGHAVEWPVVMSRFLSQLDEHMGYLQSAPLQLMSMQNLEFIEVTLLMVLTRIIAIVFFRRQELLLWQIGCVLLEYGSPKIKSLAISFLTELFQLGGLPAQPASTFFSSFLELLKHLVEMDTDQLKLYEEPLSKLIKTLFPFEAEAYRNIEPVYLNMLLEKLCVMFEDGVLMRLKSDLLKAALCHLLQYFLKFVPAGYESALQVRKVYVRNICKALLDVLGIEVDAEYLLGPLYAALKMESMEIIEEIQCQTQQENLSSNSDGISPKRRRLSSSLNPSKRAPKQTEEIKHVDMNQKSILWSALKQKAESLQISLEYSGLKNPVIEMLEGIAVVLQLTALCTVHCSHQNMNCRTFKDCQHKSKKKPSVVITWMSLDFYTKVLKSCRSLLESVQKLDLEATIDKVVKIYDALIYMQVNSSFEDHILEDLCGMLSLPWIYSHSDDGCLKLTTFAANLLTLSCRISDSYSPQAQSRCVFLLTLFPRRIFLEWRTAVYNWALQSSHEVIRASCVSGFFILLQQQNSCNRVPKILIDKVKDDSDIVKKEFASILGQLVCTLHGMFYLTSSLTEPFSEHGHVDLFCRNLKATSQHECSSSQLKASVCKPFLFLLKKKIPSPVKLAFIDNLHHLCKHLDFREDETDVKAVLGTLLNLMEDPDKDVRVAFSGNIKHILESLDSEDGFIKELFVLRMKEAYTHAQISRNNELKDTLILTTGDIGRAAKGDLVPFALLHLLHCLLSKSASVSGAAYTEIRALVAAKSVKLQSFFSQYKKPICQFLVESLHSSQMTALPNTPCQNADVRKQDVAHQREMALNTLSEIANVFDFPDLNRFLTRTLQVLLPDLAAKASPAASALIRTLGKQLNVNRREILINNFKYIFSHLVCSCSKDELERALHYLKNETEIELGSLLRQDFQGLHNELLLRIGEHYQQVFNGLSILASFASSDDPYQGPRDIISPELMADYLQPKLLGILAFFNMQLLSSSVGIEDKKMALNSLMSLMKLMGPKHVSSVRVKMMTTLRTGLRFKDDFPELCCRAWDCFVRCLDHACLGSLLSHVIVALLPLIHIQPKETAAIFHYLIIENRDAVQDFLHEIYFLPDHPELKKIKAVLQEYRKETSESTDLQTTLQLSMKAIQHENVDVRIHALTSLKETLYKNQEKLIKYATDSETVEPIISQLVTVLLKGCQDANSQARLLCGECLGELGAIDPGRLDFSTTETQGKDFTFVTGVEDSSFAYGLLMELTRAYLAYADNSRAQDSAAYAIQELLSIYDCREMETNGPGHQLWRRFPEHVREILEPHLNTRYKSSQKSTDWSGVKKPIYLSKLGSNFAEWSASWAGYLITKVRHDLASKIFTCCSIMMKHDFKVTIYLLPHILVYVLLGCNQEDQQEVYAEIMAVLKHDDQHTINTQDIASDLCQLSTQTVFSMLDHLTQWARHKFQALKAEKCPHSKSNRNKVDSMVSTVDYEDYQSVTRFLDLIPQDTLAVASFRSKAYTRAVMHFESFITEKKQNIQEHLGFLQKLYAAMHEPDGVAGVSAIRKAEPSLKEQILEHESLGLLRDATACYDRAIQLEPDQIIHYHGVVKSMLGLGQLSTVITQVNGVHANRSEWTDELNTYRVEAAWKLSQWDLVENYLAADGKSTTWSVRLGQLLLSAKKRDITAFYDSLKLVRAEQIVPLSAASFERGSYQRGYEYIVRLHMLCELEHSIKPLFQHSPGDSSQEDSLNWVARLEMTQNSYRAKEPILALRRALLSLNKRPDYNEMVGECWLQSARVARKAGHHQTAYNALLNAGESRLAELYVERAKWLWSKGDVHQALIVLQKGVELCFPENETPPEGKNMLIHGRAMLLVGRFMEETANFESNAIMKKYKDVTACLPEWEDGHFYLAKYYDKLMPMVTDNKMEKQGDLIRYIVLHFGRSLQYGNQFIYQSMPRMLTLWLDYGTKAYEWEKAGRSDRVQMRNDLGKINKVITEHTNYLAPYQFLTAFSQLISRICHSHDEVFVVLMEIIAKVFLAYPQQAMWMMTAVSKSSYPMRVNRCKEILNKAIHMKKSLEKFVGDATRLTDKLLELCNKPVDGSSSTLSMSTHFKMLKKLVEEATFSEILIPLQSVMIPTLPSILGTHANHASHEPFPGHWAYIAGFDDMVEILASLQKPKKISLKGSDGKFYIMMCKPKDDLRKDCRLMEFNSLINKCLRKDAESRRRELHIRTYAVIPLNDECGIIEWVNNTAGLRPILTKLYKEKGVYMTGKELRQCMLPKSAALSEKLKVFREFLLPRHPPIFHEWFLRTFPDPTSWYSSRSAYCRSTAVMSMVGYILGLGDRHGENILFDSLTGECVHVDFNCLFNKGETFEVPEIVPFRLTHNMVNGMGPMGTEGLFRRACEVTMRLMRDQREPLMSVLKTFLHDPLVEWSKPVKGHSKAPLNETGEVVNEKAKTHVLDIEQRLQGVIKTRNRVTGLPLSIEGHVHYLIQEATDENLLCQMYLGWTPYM
Sequence of Voltage-gated inwardly rectifying potassium channel KCNH2 (Q12809 whole entry): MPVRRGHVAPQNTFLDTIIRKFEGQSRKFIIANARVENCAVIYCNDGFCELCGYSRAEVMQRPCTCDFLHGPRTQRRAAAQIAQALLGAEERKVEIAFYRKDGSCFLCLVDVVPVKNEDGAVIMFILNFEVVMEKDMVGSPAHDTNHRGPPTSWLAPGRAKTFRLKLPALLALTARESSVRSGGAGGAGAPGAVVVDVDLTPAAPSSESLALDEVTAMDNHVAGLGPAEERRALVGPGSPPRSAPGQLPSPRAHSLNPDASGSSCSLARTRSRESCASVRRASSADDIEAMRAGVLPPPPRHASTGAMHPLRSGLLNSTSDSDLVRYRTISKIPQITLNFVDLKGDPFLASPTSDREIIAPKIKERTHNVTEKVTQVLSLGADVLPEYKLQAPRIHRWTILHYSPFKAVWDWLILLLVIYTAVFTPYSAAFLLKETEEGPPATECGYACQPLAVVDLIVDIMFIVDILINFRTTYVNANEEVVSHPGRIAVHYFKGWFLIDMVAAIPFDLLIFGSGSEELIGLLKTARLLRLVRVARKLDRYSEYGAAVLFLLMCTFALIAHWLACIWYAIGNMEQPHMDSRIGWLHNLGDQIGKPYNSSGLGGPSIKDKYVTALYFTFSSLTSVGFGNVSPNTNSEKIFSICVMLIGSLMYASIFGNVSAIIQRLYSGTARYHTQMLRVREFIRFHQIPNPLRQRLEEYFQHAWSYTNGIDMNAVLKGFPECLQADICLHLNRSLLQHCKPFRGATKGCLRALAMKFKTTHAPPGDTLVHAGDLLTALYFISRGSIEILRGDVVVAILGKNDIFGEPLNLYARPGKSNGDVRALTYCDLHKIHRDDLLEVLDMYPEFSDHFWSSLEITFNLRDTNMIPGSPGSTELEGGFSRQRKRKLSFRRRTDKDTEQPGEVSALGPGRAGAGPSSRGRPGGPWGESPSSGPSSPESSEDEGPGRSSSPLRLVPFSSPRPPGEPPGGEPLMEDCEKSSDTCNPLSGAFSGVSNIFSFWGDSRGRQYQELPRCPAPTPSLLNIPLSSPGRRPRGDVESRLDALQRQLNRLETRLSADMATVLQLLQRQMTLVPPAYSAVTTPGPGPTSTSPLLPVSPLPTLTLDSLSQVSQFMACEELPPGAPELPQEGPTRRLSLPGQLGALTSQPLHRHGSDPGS

CC(C)Oc1cc(N2C[C@@H]3C[C@H]2CO3)nc2c(-c3ccn[nH]3)nccc12
pIC50 [1]: 6.04

CC(C)Oc1cc(N2CCO[C@H](C)C2)nc2c(-c3ccn[nH]3)nccc12
pIC50 [1]: 5.82

CC(C)Oc1cc(N2CCOCC2)nc2c(-c3cnc[nH]3)nccc12
pIC50 [1]: 5.47

CC(C)Oc1cc(N2CCOCC2C(F)(F)F)nc2c(-c3ccn[nH]3)nccc12 (stereo not given)
pIC50 [1]: 5.06

CC(C)Oc1cc(N2CCOCC2(C)C)nc2c(-c3ccn[nH]3)nccc12
pIC50 [1]: < 4.70

CCP(=O)(CC)c1cc(N2CCOC[C@H]2C)nc2c(-c3ccn[nH]3)nccc12
Ratio IC50 [2]: 61 | pIC50 [3]: 6.54 | pIC50 (HT-29 [4]): 6.30

CC(C)Oc1cc(N2CCOC[C@H]2C)nc2c(-c3ccn[nH]3)nccc12
Ratio IC50 [2]: 25 | pIC50 [3]: 6.81 | pIC50 (HT-29 [4]): 6.03

C[C@@H]1COCCN1c1cc(C#Cc2cccnc2)c2ccnc(-c3ccn[nH]3)c2n1
Ratio IC50 [2]: 8 | pIC50 [3]: 6.64 | pIC50 (HT-29 [4]): 6.39 | pIC50 [1]: 7.66

CC(C)Oc1cc(N2CC(F)(F)OC(F)(F)C2)nc2c(-c3ccn[nH]3)nccc12
pIC50 [1]: < 4.70

CCC1COCCN1c1cc(OC(C)C)c2ccnc(-c3ccn[nH]3)c2n1 (stereo not given)
pIC50 [1]: 5.73

CC(C)Oc1cc(N2C3CCC2COC3)nc2c(-c3ccn[nH]3)nccc12
pIC50 [1]: 6.51

CC(C)Oc1cc(N2CCOCC2)nc2c(-c3cc4ccccc4[nH]3)nccc12
pIC50 [1]: < 4.70

Cc1cn[nH]c1-c1nccc2c(OC(C)C)cc(N3CCOCC3)nc12
pIC50 [1]: 5.25

CC(C)Oc1cc(N2CCOCC2)nc2c(-c3cccc(C(N)=O)c3)nccc12
pIC50 [1]: 4.76

CC(C)Oc1cc(N2CCOCC2)nc2c(-c3ccn[nH]3)nccc12
Ratio IC50 [2]: 5 | pIC50 [3]: 6.37

COc1cccc(-c2nccc3c(OC(C)C)cc(N4CCOCC4)nc23)n1
pIC50 [1]: 4.88

CC(C)Oc1cc(N2CCOCC2)nc2c(-c3ccnn3C)nccc12
pIC50 [1]: 4.90

CC(C)Oc1cc(N2CCOCC2)nc2c(-c3ccc[nH]3)nccc12
pIC50 [3]: < 5.52

CC(C)Oc1cc(N2CCOCC2)nc2c(C(N)=O)nccc12
pIC50 [1]: 5.48

Cc1nccn1-c1cc(N2CCOC[C@H]2C)nc2c(-c3ccn[nH]3)nccc12
Ratio IC50 [2]: 263 | pIC50 [3]: 7.12 | pIC50 (HT-29 [4]): 6.72 | pIC50 [1]: 7.60

CC(C)Oc1cc(N2CCOCC2)nc2cnccc12
pIC50 [1]: < 4.70

CS(=O)(=O)c1ccc(-c2cc(N3CCOCC3)nc3c(-c4cc[nH]n4)nccc23)cc1
CLH [5]: 10.7 mL/min/kg | bioavailability [6]: 14% | efflux ratio at 2 µM [7]: 2.1 | chromatographic logD [8]: 2.1 | CLH [9]: 11.5 mL/min/kg | solubility at 24 h (physchem): < 1 µg/mL | pIC50 [3]: 6.42 | clearance [10]: 25 mL/min/kg | half-life [11]: 55.8 min | Papp A→B at 2 h, 2 µM [12]: 10.2 ×10⁻⁶ cm/s | pIC50 [13]: 5.24 | Vd [14]: 2 L/kg

CC(C)Oc1cc(N2CCOCC2)nc2c(-c3cccc(=O)[nH]3)nccc12
pIC50 [1]: < 4.70

CC(C)Oc1cc(N2CCOCC2)nc2c(-c3nnn[nH]3)nccc12
pIC50 [1]: < 4.70

COC1(C)CN(c2cc(OC(C)C)c3ccnc(-c4ccn[nH]4)c3n2)C1
pIC50 [1]: < 4.70

CCS(=O)(CC)=Nc1cc(N2CCOC[C@H]2C)nc2c(-c3ccn[nH]3)nccc12
Ratio IC50 [2]: 217 | pIC50 [3]: 7.52 | pIC50 (HT-29 [4]): 6.77 | pIC50 [1]: 7.66

CC(C)Oc1cc(N2CCOCC2)nc2c(-c3ccc[nH]c3=O)nccc12
pIC50 [1]: < 4.70

Cc1cc(-c2nccc3c(OC(C)C)cc(N4CCOCC4)nc23)n[nH]1
pIC50 [1]: 4.90

CC(C)Oc1cc(N2CCOCC2)nc2c(-c3cn[nH]c3)nccc12
pIC50 [1]: 5.43

C[C@@H]1COCCN1c1cc(N(C)c2ccc(F)cc2)c2ccnc(-c3ccn[nH]3)c2n1
Ratio IC50 [2]: 42 | pIC50 [3]: 7.15 | pIC50 (HT-29 [4]): 6.42 | pIC50 [1]: 8.05

C[C@@H]1COCCN1c1cc(C2CCOCC2)c2ccnc(-c3ccn[nH]3)c2n1
pIC50 (HT-29 [4]): 6.53

CC(C)Oc1cc(N2C[C@H]3COC[C@H]3C2)nc2c(-c3ccn[nH]3)nccc12
pIC50 [1]: 5.03

CS(=O)(=O)c1ccc(-c2cc(N3CCOCC3)nc3c(-c4ccn[nH]4)nccc23)cc1
Ratio IC50 [2]: 13 | Activity (HT-29 [15]): Active | pIC50 (HT-29 [4]): 6.15 | pIC50 (LoVo): 6.50

C[C@@H]1COCCN1c1cc(N2CCN(S(C)(=O)=O)CC2)c2ccnc(-c3ccn[nH]3)c2n1
Ratio IC50 [2]: 44 | pIC50 [3]: 7.23 | pIC50 (HT-29 [4]): 6.63 | pIC50 [1]: 8.30

CNC(=O)c1nccc2c(OC(C)C)cc(N3CCOCC3)nc12
pIC50 [1]: < 4.70

CC(C)Oc1cc(N2CCOCC2)nc2c(C3CCNC3)nccc12 (stereo not given)
pIC50 [1]: < 4.70

C[C@@H]1COCCN1c1cc(-c2cnc3n2CCC3)c2ccnc(-c3ccn[nH]3)c2n1
Ratio IC50 [2]: 59 | pIC50 [3]: 7.09 | pIC50 (HT-29 [4]): 6.90

C[C@@H]1COCCN1c1cc(C(C)(O)C(C)(C)C)c2ccnc(-c3ccn[nH]3)c2n1 (stereo not given in full)
pIC50 (HT-29 [4]): 7.03

CC(C)Oc1cc(N2CCOCC2)nc2c(-c3cccnc3)nccc12
pIC50 [1]: 4.74

C[C@@H]1COCCN1c1cc(-c2cccnc2F)c2ccnc(-c3ccn[nH]3)c2n1
Ratio IC50 [2]: 50 | pIC50 [3]: 7.36 | pIC50 (HT-29 [4]): 6.76 | pIC50 [1]: 8.10

CC(C)Oc1cc(N2CCOC3CC32)nc2c(-c3ccn[nH]3)nccc12 (stereo not given)
pIC50 [1]: 5.82

Cc1nc(S(C)(=N)=O)ccc1-c1cc(N2CCOC[C@H]2C)nc2c(-c3ccn[nH]3)nccc12 (stereo not given in full)
Ratio IC50 [2]: 16 | pIC50 [3]: 6.58 | pIC50 (HT-29 [4]): 6.49 | pIC50 [1]: 8.00

CC(C)Oc1cc(N2CCOCC2)nc2c(-c3ccn[nH]3)cccc12
pIC50 [1]: 5.30

CC(C)Oc1cc(N2CCO[C@@H](C)C2)nc2c(-c3ccn[nH]3)nccc12
pIC50 [1]: 5.71

C[C@@H]1COCCN1c1cc(C2(S(C)(=O)=O)CC2)c2ccnc(-c3ccn[nH]3)c2n1
Ratio IC50 [2]: 71 | pIC50 [3]: 7.07 | pIC50 (HT-29 [4]): 6.57 | pIC50 [1]: 7.82
